Tests used:
Type in all cases: functional
Aphis craccivora [1] = experiment: Insecticidal activity against Aphis craccivora (cowpea aphid) infested tender soybean shoots exposed to 5 mg/kg test compound solution assessed as insect mortality measured 24 hr post compound treatment; conditions: Aphis craccivora, 24 h
Method in brief: (§1)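 Soybean tender shoots carrying 60 aphids were dipped in test solutions. Solutions were made from a 200 mg L^-1 stock in dimethylformamide, diluted with water containing TW-20. Insects were laboratory-reared, tests were held at 25±1 °C, and mortality was scored.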

Plutella xylostella [2] = experiment: Insecticidal activity against Plutella xylostella (diamondback moth) grown on compound pre-treated fresh cabbage leaves assessed as insect mortality at 2.5 mg/kg measured 3 days post compound treatment by leaf-dip method
Method in brief: (§2)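 Leaf-dip stomach-toxicity assay on laboratory-reared diamondback moth. Test solutions came from a 200 mg L^-1 stock in dimethylformamide, diluted with water containing TW-20. Control leaves were treated with water and dimethylformamide. Tests were held at 25±1 °C, percentage mortality was scored 3 days after treatment, and each treatment was run three times.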

Aphis craccivora [3] = experiment: Insecticidal activity against Aphis craccivora (cowpea aphid) infested tender soybean shoots exposed to 2.5 mg/kg test compound solution assessed as insect mortality measured 24 hr post compound treatment; conditions: Aphis craccivora, 24 h; method in brief: as §1
Aphis craccivora [4] = experiment: Insecticidal activity against Aphis craccivora (cowpea aphid) infested tender soybean shoots exposed to 100 mg/kg test compound solution assessed as insect mortality measured 24 hr post compound treatment; method in brief: as §1
Culex pipiens pallens [5] = experiment: Insecticidal activity against Culex pipiens pallens (mosquito) assessed as insect mortality at 25 ug/kg measured 1 day post compound treatment; conditions: 24 h
Method in brief: (§3)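 Fourth-instar Culex pipiens pallens larvae, 20 per test, were laboratory-reared and placed in 100 mL of test solution made by adding 1 mL of compound dilution to 99 mL of water. Tests were held at 25±1 °C, percentage mortality was scored 1 day after treatment, and each test was run three times.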

Plutella xylostella [6] = experiment: Insecticidal activity against Plutella xylostella (diamondback moth) grown on compound pre-treated fresh cabbage leaves assessed as insect mortality at 5 mg/kg measured 3 days post compound treatment by leaf-dip method; conditions: Plutella xylostella; method in brief: as §2
Aphis craccivora [7] = experiment: Insecticidal activity against Aphis craccivora (cowpea aphid) infested tender soybean shoots exposed to 200 mg/kg test compound solution assessed as insect mortality measured 24 hr post compound treatment; method in brief: as §1
Plutella xylostella [8] = experiment: Insecticidal activity against Plutella xylostella (diamondback moth) grown on compound pre-treated fresh cabbage leaves assessed as insect mortality at 100 mg/kg measured 3 days post compound treatment by leaf-dip method; method in brief: as §2
Plutella xylostella [9] = experiment: Insecticidal activity against Plutella xylostella (diamondback moth) grown on compound pre-treated fresh cabbage leaves assessed as insect mortality at 50 mg/kg measured 3 days post compound treatment by leaf-dip method; method in brief: as §2
Culex pipiens pallens [10] = experiment: Insecticidal activity against Culex pipiens pallens (mosquito) assessed as insect mortality at 100 ug/kg measured 1 day post compound treatment; conditions: Culex pipiens, 24 h; method in brief: as §3
Culex pipiens pallens [11] = experiment: Insecticidal activity against Culex pipiens pallens (mosquito) assessed as insect mortality at 50 ug/kg measured 1 day post compound treatment; conditions: 24 h; method in brief: as §3
Plutella xylostella [12] = experiment: Insecticidal activity against Plutella xylostella (diamondback moth) grown on compound pre-treated fresh cabbage leaves assessed as insect mortality at 25 mg/kg measured 3 days post compound treatment by leaf-dip method; conditions: Plutella xylostella; method in brief: as §2
Plutella xylostella [13] = experiment: Insecticidal activity against Plutella xylostella (diamondback moth) grown on compound pre-treated fresh cabbage leaves assessed as insect mortality at 200 mg/kg measured 3 days post compound treatment by leaf-dip method; method in brief: as §2
Aphis craccivora [14] = experiment: Insecticidal activity against Aphis craccivora (cowpea aphid) infested tender soybean shoots exposed to 25 mg/kg test compound solution assessed as insect mortality measured 24 hr post compound treatment; method in brief: as §1
Aphis craccivora [15] = experiment: Insecticidal activity against Aphis craccivora (cowpea aphid) infested tender soybean shoots exposed to 10 mg/kg test compound solution assessed as insect mortality measured 24 hr post compound treatment; conditions: Aphis craccivora, 24 h; method in brief: as §1
Aphis craccivora [16] = experiment: Insecticidal activity against Aphis craccivora (cowpea aphid) infested tender soybean shoots exposed to 50 mg/kg test compound solution assessed as insect mortality measured 24 hr post compound treatment; method in brief: as §1
Plutella xylostella [17] = experiment: Insecticidal activity against Plutella xylostella (diamondback moth) grown on compound pre-treated fresh cabbage leaves assessed as insect mortality at 10 mg/kg measured 3 days post compound treatment by leaf-dip method; conditions: Plutella xylostella; method in brief: as §2
Culex pipiens pallens [18] = experiment: Insecticidal activity against Culex pipiens pallens (mosquito) assessed as insect mortality at 10 ug/kg measured 1 day post compound treatment; conditions: 24 h; method in brief: as §3
Culex pipiens pallens [19] = experiment: Insecticidal activity against Culex pipiens pallens (mosquito) assessed as insect mortality at 5 ug/kg measured 1 day post compound treatment; conditions: 24 h; method in brief: as §3
Culex pipiens pallens [20] = experiment: Insecticidal activity against Culex pipiens pallens (mosquito) assessed as insect mortality at 2.5 ug/kg measured 1 day post compound treatment; conditions: 24 h; method in brief: as §3

Compound	mortality at 5 mg/kg (Aphis craccivora [1]) [%]	mortality at 2.5 mg/kg (Plutella xylostella [2]) [%]	mortality at 2.5 mg/kg (Aphis craccivora [3]) [%]	mortality at 100 mg/kg (Aphis craccivora [4]) [%]	mortality at 0.025 mg/kg (Culex pipiens pallens [5]) [%]	mortality at 5 mg/kg (Plutella xylostella [6]) [%]	mortality at 200 mg/kg (Aphis craccivora [7]) [%]	mortality at 100 mg/kg (Plutella xylostella [8]) [%]	mortality at 50 mg/kg (Plutella xylostella [9]) [%]	mortality at 0.1 mg/kg (Culex pipiens pallens [10]) [%]	mortality at 0.05 mg/kg (Culex pipiens pallens [11]) [%]	mortality at 25 mg/kg (Plutella xylostella [12]) [%]	mortality at 200 mg/kg (Plutella xylostella [13]) [%]	mortality at 25 mg/kg (Aphis craccivora [14]) [%]	mortality at 10 mg/kg (Aphis craccivora [15]) [%]	mortality at 50 mg/kg (Aphis craccivora [16]) [%]	mortality at 10 mg/kg (Plutella xylostella [17]) [%]	mortality at 0.01 mg/kg (Culex pipiens pallens [18]) [%]	mortality at 0.005 mg/kg (Culex pipiens pallens [19]) [%]	mortality at 0.0025 mg/kg (Culex pipiens pallens [20]) [%]
CCOC(Nc1c([S+](C)[O-])c(C#N)nn1-c1c(Cl)cc(C(F)(F)F)cc1Cl)C(Cl)(Cl)Cl (configuration not stated)	63	0	0	100	30	63	100	100	100	100	100	100	100	100	85	100	85	–	–	–
CCOC(Nc1c([S+]([O-])CC)c(C#N)nn1-c1c(Cl)cc(C(F)(F)F)cc1Cl)C(Cl)(Cl)Cl (configuration not stated)	81	0	0	100	40	29	100	100	100	100	100	100	100	100	100	100	72	–	–	–
CSc1c(C#N)nn(-c2c(Cl)cc(C(F)(F)F)cc2Cl)c1NC(OCCF)C(Cl)(Cl)Cl (configuration not stated)	28	34	0	100	100	81	100	100	100	100	100	100	100	74	62	100	89	40	–	–
CCSc1c(C#N)nn(-c2c(Cl)cc(C(F)(F)F)cc2Cl)c1NC(OC)C(Cl)(Cl)Cl (configuration not stated)	–	–	–	90	100	–	93	100	94	100	100	34	100	62	0	80	0	100	100	30
COC(Nc1c(SC)c(C#N)nn1-c1c(Cl)cc(C(F)(F)F)cc1Cl)C(Cl)(Cl)Cl (configuration not stated)	43	25	0	100	100	76	100	100	100	100	100	100	100	94	89	100	86	100	100	70
CCOC(Nc1c(SC)c(C#N)nn1-c1c(Cl)cc(C(F)(F)F)cc1Cl)C(Cl)(Cl)Cl (configuration not stated)	0	0	–	100	100	43	100	100	100	100	100	84	100	43	0	56	68	100	100	80
CCOC(Nc1c(SCC)c(C#N)nn1-c1c(Cl)cc(C(F)(F)F)cc1Cl)C(Cl)(Cl)Cl (configuration not stated)	–	–	–	86	100	–	90	100	96	100	100	44	100	35	0	75	18	100	0	–
CCCOC(Nc1c(SCC)c(C#N)nn1-c1c(Cl)cc(C(F)(F)F)cc1Cl)C(Cl)(Cl)Cl (configuration not stated)	–	–	–	90	100	–	95	100	89	100	100	58	100	53	0	85	17	100	50	–
CCCOC(Nc1c(SC)c(C#N)nn1-c1c(Cl)cc(C(F)(F)F)cc1Cl)C(Cl)(Cl)Cl (configuration not stated)	0	–	0	100	100	–	100	100	36	100	100	17	100	43	21	90	0	100	100	100
CSc1c(C#N)nn(-c2c(Cl)cc(C(F)(F)F)cc2Cl)c1NC(OCCCl)C(Cl)(Cl)Cl (configuration not stated)	69	62	62	100	100	87	100	100	100	100	100	100	100	98	73	100	100	100	20	–
CCSc1c(C#N)nn(-c2c(Cl)cc(C(F)(F)F)cc2Cl)c1NC(OCCCl)C(Cl)(Cl)Cl (configuration not stated)	0	–	–	100	100	0	100	100	88	100	100	43	100	100	51	100	27	100	100	60
